Calls of active or inactive are those of the source. The rule behind the calls is not given here.
Legend:
Carboxypeptidase A1 [1] = molecular target: T1, Carboxypeptidase A1 (Homo sapiens, UniProt P15085); experiment: Inhibition of human CPA1 using AAFP as substrate assessed as apparent first-order rate constant measured at pre-steady state by measuring Koff/Kon ratio by spectrophotometry; conditions: read-out: Ki(app)
T1 sequence (P15085 whole entry): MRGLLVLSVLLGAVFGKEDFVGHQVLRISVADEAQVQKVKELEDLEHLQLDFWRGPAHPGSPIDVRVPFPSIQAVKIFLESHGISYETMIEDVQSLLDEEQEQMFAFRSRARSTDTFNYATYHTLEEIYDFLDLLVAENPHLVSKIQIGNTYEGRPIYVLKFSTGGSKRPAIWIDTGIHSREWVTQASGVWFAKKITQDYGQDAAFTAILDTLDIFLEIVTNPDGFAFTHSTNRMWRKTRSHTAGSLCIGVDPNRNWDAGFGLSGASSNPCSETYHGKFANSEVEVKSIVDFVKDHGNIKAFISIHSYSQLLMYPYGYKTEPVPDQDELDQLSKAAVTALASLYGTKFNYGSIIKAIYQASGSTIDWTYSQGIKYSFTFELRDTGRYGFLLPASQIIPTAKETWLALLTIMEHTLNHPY

[2] = molecular target: T2, Carboxypeptidase A1 (Homo sapiens) (UniProt P15085); experiment: Inhibition of human CPA1 using AAFP as substrate assessed as dissociation rate constant measured at pre-steady state by spectrophotometry
T2 sequence (whole entry): T1 sequence (P15085 whole entry)

[3] = molecular target: T3, Carboxypeptidase B (Homo sapiens) (UniProt P15086); experiment: Inhibition of human CPB1 at 1 nM to 1 mM using AAFA as substrate preincubated for 45 mins to 2 hrs measured at 30 sec intervals for 15 mins by UV/vis-spectrophotometry
T3 sequence (whole entry): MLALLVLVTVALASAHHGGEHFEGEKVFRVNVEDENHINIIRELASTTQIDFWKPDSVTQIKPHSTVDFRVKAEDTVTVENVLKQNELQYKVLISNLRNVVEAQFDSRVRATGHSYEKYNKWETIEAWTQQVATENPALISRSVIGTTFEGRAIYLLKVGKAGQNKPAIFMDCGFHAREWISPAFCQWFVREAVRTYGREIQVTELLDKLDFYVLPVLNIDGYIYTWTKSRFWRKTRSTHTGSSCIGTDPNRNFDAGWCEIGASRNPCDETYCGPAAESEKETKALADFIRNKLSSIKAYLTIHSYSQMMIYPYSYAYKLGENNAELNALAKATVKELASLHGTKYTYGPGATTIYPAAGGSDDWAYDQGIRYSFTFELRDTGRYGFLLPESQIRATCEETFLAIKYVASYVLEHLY
How it was run: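 hCPB1 was used at 6.0x10-9 M with 1.0x10-4 M AAFA, read at 355 nm. After 45 min preincubation with inhibitor at 37 °C, residual activity at varied inhibitor concentrations was followed for 15 min at 30 sec intervals, in triplicate. Kiapp was fitted with the tight-binding equation.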

Carboxypeptidase A1 [4] = molecular target: T1, Carboxypeptidase A1; experiment: Inhibition of human CPA1 using AAFP as substrate measured at pre-steady state by spectrophotometry
[5] = molecular target: T2, Carboxypeptidase A1 (Homo sapiens); experiment: Inhibition of human CPA1 using AAFP as substrate assessed as association rate constant measured at pre-steady state by spectrophotometry
Carboxypeptidase A4 = molecular target: T4, Carboxypeptidase A4 (Homo sapiens, UniProt Q9UI42); experiment: Inhibition of human CPA4 using AAFP as substrate preincubated for 45 mins to 2 hrs measured at 30 sec intervals for 15 mins by UV/vis-spectrophotometry
T4 sequence (Q9UI42 whole entry): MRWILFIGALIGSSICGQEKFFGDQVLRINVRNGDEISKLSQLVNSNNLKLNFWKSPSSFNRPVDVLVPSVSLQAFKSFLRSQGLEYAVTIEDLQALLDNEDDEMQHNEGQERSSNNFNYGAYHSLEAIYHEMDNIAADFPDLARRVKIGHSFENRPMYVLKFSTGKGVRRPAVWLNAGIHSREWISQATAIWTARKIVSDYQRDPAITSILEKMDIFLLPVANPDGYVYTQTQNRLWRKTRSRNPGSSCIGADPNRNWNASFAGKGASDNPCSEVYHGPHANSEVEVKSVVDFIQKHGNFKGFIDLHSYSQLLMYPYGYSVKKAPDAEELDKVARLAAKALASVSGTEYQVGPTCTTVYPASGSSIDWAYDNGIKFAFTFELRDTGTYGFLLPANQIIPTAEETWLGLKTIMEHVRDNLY
How it was run: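 Enzyme was hCPA4 at 4.3x10-8 M, with 1.0x10-4 M AAFP and detection at 355 nm. Inhibitor and enzyme were preincubated 45 min at 37 °C, then initial velocities were taken over 15 min (30 sec reads), in triplicate. Kiapp was obtained from the tight-binding fit.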

[6] = molecular target: Neutrophil elastase (Homo sapiens) (UniProt P08246); experiment: Inhibition of human neutrophil Elastase at 1 nM to 1 mM using succinyl-alanylalanyl-prolyl-valine-4-nitroanilide as substrate preincubated for 45 mins measured at 30 sec intervals for 15 mins by UV/vis-spectrophotometry
How it was run: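 hNElastase 2.0x10-7 M, Suc-AAPVPNA 1.0x10-3 M, in 100 mM Tris-HCl pH 8.0, monitored at 414 nm. Preincubated with inhibitor 45 min at 37 °C before substrate; initial velocities from 30-sec reads over 15 min, triplicate.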

[7] = molecular target: Matrix metalloproteinase-9 (Homo sapiens, UniProt P14780); experiment: Inhibition of human MMP9 using fluorogenic Mca-Pro-Leu-Gly-Leu-Dpa-Ala-Arg-NH2 peptide as substrate preincubated for 45 mins measured at 30 sec intervals for 15 mins by UV/vis-spectrophotometry
How it was run: (§1)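 MMPs at nanomolar level with fluorogenic Mca-Pro-Leu-Gly-Leu-Dpa-Ala-Arg-NH2 substrate in 50 mM Tris-HCl pH 6.8, 10 mM CaCl2. Enzyme, inhibitor and buffer preincubated 45 min at 37 °C, then substrate added; initial velocities from 30-sec reads over 15 min, in triplicate.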

HEK-293T [8] = experiment: Cytotoxicity against HEK293T cells by fluorescence confocal microscopy; assay type: cell-based; conditions: human
[9] = molecular target: Cytosolic carboxypeptidase 6 (Homo sapiens) (UniProt Q5VU57); experiment: Inhibition of human CCP6 at 1 nM to 1 mM using tubulin as substrate preincubated for 45 mins measured at 30 sec intervals for 15 mins by UV/vis-spectrophotometry
How it was run: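 hCCP1 or hCCP6 at 1.0x10-6 g with tubulin (12.5x10-5 g) as substrate in 20 mM Tris-HCl pH 7.5, 100 mM NaCl. Enzyme, inhibitor and buffer preincubated 45 min at 37 °C before substrate addition; run in triplicate.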

[10] = molecular target: Macrophage metalloelastase (Homo sapiens, UniProt P39900); experiment: Inhibition of human MMP12 using fluorogenic Mca-Pro-Leu-Gly-Leu-Dpa-Ala-Arg-NH2 peptide as substrate preincubated for 45 mins measured at 30 sec intervals for 15 mins by UV/vis-spectrophotometry; how it was run: as §1
HEK-293T [11] = experiment: Cytotoxicity against HEK293T cells assessed as reduction in cell viability at 1 to 5 uM after 24 hrs by XTT assay; assay type: cell-based; conditions: human
How it was run: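 Cells were exposed to compound at 1 and 5 µM for 24h in culture, and viability was then read by the XTT assay.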

Cytosolic carboxypeptidase 6 (Homo sapiens), sequence (Q5VU57 whole entry): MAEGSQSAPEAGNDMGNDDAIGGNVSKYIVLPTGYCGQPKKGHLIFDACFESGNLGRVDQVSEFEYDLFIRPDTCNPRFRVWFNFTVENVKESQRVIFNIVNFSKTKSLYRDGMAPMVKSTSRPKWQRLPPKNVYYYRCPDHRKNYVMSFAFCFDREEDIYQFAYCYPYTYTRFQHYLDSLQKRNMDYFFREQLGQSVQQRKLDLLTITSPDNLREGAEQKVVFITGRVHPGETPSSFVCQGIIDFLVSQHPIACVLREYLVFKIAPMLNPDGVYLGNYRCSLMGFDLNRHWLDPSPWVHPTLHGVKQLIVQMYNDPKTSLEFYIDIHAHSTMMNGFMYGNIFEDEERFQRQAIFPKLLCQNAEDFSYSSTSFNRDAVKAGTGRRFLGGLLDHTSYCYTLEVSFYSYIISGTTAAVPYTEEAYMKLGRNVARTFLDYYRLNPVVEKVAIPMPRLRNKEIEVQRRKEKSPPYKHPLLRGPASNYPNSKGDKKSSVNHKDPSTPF
Neutrophil elastase (Homo sapiens), sequence (P08246 whole entry): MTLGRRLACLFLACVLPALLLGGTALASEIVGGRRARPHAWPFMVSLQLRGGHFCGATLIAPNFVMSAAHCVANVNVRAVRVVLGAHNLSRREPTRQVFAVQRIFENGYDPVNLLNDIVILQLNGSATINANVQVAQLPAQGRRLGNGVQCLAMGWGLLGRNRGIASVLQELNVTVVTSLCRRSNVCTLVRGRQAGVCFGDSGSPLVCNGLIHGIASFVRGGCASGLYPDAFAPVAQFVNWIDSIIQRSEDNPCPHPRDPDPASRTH
Matrix metalloproteinase-9, sequence (P14780 whole entry): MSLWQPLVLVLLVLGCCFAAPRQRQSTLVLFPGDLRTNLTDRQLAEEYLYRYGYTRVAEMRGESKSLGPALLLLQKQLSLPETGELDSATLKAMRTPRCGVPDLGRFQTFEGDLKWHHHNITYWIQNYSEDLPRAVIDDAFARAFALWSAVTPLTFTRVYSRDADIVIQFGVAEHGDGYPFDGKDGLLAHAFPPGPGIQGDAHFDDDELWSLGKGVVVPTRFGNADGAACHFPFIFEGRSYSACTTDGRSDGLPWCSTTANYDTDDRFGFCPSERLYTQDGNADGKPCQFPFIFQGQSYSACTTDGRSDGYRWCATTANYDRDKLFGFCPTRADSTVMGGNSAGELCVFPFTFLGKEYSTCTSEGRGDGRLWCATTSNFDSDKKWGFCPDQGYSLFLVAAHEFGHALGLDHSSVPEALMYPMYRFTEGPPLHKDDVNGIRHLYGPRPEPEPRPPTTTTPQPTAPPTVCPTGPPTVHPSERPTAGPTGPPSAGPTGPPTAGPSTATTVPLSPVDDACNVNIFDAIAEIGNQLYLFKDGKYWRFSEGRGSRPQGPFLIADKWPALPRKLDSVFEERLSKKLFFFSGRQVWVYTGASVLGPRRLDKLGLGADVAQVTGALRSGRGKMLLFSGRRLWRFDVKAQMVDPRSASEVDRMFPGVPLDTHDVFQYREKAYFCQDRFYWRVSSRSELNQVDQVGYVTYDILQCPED
Macrophage metalloelastase, sequence (P39900 whole entry): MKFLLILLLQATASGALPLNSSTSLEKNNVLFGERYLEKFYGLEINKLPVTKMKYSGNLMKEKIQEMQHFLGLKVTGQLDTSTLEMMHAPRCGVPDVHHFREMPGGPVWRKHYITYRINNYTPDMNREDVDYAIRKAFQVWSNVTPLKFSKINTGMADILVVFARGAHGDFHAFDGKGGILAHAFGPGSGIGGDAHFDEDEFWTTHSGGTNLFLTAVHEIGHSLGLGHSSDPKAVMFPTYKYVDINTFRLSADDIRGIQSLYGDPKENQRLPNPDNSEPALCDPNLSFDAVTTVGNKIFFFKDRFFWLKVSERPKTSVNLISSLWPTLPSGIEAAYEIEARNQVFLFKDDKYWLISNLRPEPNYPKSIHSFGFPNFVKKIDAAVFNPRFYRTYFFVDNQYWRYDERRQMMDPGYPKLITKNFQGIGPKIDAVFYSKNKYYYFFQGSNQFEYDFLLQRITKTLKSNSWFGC

Structure (SMILES) | Ki (Carboxypeptidase A1 [1]) [nM] | K [2] [×10⁻⁵ /s] | inhibition [3] | Ki (Carboxypeptidase A1 [4]) [nM] | K [5] [×10⁵ /M/s] | Ki (Carboxypeptidase A4) [nM] | inhibition [6] | Ki [7] [nM] | Activity (HEK-293T [8]) | inhibition [9] | Ki [10] [nM] | Activity (HEK-293T [11])
CC(=O)N[C@@H](CC(C)C)C(=O)N[C@@H](C)P(=O)(O)C[C@@H](CCc1ccccc1)C(=O)O | 0.47 | 6 | inactive | 0.14 | 1.27 | 3.3 | – | – | – | – | – | –
C[C@H](NC(=O)[C@H](Cc1ccc(O)cc1)NC(=O)COCCOCCN)P(=O)(O)C[C@@H](CCc1ccccc1)C(=O)O | – | – | inactive | – | – | 5.4 | – | – | – | – | – | –
CC(=O)N[C@@H](CCC(=O)O)C(=O)N[C@@H](C)P(=O)(O)C[C@@H](CCc1ccccc1)C(=O)O | – | – | inactive | – | – | 38.6 | – | – | – | – | – | –
CC(=O)N1CCC[C@H]1C(=O)N[C@@H](C)P(=O)(O)C[C@@H](CCc1ccccc1)C(=O)O | – | – | inactive | – | – | 7.5 | – | – | – | – | – | –
CC(=O)N[C@@H](CC(C)C)C(=O)N[C@@H](Cc1ccccc1)P(=O)(O)C[C@@H](CCc1ccccc1)C(=O)O | – | – | inactive | – | – | 1.9 | – | – | – | – | – | –
CC(=O)N[C@@H](CO)C(=O)N[C@@H](C)P(=O)(O)C[C@@H](CCc1ccccc1)C(=O)O | – | – | inactive | – | – | 60.6 | – | – | – | – | – | –
C[C@H](NC(=O)[C@H](Cc1ccc(O)cc1)NC(=O)COCCOCCNC(=O)CCOCCOCCOCCNC(=O)CCc1ccc(C(=C\C=C2\N(CCCCS(=O)(=O)O)c3ccc4c(S(=O)(=O)[O-])cc(S(=O)(=O)O)cc4c3C2(C)C)/C=C/C2=[N+](CCCCS(=O)(=O)O)c3ccc4c(S(=O)(=O)O)cc(S(=O)(=O)O)cc4c3C2(C)C)cc1)P(=O)(O)C[C@@H](CCc1ccccc1)C(=O)O | 0.24 | 4.8 | inactive | 0.07 | 2.03 | 5.7 | inactive | 2590 | Non-Toxic | inactive | 1340 | –
CC(=O)N[C@@H](CCCCN)C(=O)N[C@@H](C)P(=O)(O)C[C@@H](CCc1ccccc1)C(=O)O | – | – | inactive | – | – | 25.4 | – | – | – | – | – | –
CC(=O)N[C@@H](Cc1ccc(O)cc1)C(=O)N[C@@H](C)P(=O)(O)C[C@@H](CCc1ccccc1)C(=O)O | 0.53 | 7.6 | inactive | 0.16 | 1.44 | 2.6 | – | – | – | – | – | Non-Toxic
CC(=O)NCCOCCOCC(=O)N[C@@H](Cc1ccc(O)cc1)C(=O)N[C@@H](C)P(=O)(O)C[C@@H](CCc1ccccc1)C(=O)O | 0.53 | 7 | inactive | 0.16 | 1.33 | 3.5 | – | – | – | – | – | –

Reference: ChEMBL document CHEMBL4411328, “Synthesis and Structural/Functional Characterization of Selective M14 Metallocarboxypeptidase Inhibitors Based on Phosphinic Pseudopeptide Scaffold: Implications on the Design of Specific Optical Probes” (J Med Chem, 2019)
